According to ChEMBL document CHEMBL1139732, “Identification and optimisation of 5-amino-7-aryldihydro-1,4-diazepines as 5-HT2A ligands” (Bioorg Med Chem Lett, 2006):
pIC50: −log10 of the molar value.

Columns and labels:
[1] = biological target: Voltage-gated inwardly rectifying potassium channel KCNH2 (Homo sapiens, UniProt Q12809); assay: Activity at HERG potassium channel; type: functional
[2] = biological target: T1, 5-hydroxytryptamine receptor 2C (Homo sapiens, UniProt P28335); assay: Binding affinity to 5HT2C receptor
T1 sequence (P28335 whole entry): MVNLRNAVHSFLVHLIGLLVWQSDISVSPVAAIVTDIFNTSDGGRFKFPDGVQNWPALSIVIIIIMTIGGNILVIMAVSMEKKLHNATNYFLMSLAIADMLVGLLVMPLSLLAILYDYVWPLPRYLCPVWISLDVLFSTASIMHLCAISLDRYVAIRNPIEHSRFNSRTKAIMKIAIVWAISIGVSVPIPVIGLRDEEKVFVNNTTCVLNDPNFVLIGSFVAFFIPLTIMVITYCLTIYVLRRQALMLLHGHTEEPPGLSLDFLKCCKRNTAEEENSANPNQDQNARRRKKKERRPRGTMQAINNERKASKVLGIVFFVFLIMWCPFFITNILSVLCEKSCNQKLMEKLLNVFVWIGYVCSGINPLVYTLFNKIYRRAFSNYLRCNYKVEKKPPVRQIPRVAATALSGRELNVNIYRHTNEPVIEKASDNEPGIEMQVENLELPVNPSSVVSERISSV

[3] = biological target: 5-hydroxytryptamine receptor 2A (Homo sapiens, UniProt P28223); assay: Displacement of [3H]ketanserin from human 5HT2A receptor expressed in CHOK1 cells; type: cell-based, CHO-K1
Chain of 5-hydroxytryptamine receptor 2A (Homo sapiens, UniProt P28223) (P28223 whole entry): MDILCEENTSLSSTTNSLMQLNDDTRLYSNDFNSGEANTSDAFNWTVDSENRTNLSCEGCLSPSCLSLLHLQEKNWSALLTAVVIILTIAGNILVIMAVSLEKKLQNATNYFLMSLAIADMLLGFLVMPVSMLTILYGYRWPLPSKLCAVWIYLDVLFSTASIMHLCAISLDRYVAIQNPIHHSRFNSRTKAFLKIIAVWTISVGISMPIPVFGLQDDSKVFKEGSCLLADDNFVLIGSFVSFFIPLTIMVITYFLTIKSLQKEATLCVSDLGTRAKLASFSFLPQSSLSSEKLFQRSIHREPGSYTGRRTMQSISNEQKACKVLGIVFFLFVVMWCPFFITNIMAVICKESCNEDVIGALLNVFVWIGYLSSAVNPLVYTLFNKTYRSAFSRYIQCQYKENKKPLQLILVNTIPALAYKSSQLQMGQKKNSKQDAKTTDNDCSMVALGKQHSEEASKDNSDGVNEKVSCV
Method in brief: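 Membranes from confluent CHO K1 cells expressing human 5-HT2A were incubated with [3H]ketanserin (76 Ci/mmol) for 15 min at 37 °C with shaking at 180 rpm. Buffer was 50 mM Tris pH 7.7, 0.1% ascorbate, pargyline, MgSO4 and 0.5 mM EDTA. Bound and free ligand were separated by GF/B filtration and the filters counted. Mianserin defined non-specific binding. Five-point log titrations were fitted with a four-parameter curve to give IC50 and Ki.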

[4] = biological target: 5-hydroxytryptamine receptor 2A (Rattus norvegicus, UniProt P14842); assay: Binding affinity to rat 5HT2A receptor
Chain of 5-hydroxytryptamine receptor 2A (Rattus norvegicus, UniProt P14842) (P14842 whole entry): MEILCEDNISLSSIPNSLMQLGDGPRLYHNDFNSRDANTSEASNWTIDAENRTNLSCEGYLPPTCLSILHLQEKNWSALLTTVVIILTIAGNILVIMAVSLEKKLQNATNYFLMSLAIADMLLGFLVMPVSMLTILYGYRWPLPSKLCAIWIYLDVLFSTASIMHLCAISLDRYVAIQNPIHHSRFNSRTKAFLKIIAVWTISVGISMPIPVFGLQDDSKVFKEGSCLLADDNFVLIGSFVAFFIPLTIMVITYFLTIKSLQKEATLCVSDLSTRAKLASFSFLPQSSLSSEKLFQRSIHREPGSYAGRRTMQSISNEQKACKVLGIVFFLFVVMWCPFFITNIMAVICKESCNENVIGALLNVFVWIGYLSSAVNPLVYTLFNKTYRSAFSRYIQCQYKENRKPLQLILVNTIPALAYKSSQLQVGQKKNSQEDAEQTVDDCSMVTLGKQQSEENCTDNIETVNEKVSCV

Chain of Voltage-gated inwardly rectifying potassium channel KCNH2 (Q12809 whole entry): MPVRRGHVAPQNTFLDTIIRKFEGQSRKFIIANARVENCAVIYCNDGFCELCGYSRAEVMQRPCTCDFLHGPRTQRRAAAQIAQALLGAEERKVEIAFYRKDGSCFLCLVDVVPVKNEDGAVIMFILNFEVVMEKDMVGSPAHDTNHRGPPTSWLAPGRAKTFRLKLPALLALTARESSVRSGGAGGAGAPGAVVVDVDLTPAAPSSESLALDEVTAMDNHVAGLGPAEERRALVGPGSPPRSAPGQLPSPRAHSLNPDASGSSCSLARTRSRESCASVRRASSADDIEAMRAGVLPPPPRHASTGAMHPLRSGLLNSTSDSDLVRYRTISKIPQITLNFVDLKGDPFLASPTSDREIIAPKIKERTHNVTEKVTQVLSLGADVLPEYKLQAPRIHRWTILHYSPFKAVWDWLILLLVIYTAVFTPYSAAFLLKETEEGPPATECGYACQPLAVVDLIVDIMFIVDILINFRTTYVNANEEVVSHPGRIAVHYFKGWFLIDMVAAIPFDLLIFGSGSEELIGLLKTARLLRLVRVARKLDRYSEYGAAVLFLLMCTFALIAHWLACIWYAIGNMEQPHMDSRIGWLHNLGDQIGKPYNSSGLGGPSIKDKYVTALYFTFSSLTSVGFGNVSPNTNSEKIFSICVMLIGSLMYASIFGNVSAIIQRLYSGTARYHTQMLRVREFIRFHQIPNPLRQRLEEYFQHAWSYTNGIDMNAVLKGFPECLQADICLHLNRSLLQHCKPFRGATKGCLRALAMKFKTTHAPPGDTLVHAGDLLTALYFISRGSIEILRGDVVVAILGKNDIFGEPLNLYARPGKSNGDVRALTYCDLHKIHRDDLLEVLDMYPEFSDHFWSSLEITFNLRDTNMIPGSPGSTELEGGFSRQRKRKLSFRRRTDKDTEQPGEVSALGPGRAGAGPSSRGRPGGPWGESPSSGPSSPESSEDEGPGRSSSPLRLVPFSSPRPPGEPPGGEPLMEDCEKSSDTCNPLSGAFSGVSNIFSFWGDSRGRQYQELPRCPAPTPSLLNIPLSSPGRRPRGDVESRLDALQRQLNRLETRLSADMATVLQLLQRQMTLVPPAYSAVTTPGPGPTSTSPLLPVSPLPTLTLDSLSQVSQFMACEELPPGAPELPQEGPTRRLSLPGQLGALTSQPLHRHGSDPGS

SMILES | pIC50 [2] | pIC50 [3] | pIC50 [4] | Activity [1] [nM]
CC(C)(C)NC1=NCCNC(c2ccc(F)cc2F)=C1 |  | 7.96 |  | > 1000
CC(C)(C)NC1=NCCNC(c2ccccc2)=C1 | 5.98 | 7.46 |  | > 1000
Cc1ccc(C2=CC(N3CCOCC3)=NCCN2)cc1 |  | < 6.00 |  | > 1000
CCN(CC)C1=NCCNC(c2ccccc2F)=C1 |  | < 6.00 |  | > 1000
CCC(CC)(CC)NC1=NCCNC(c2ccc(F)cc2F)=C1 | 7.07 | 8.43 |  | > 1000
Cc1ccc(C2=CC(NC(C)(C)Cc3ccccc3)=NCCN2)cc1 |  | 8.62 |  | 300
Cc1ccc(C2=CC(NC(C)(C)C)=NCCN2)c(F)c1 |  | 7.85 |  | > 1000
CC(C)(C)NC1=NCCNC(c2ccc(C#N)cc2)=C1 |  | 5.55 |  | > 1000
Cc1ccc(C2=CC(N3CCNCC3)=NCCN2)cc1 |  | < 6.00 |  | > 1000
CCN(CC)C1=NCCNC(c2ccc(C)cc2)=C1 |  | < 6.00 |  | > 1000
CC1(NC2=NCCNC(c3ccc(F)cc3)=C2)CCCCC1 |  | 8.80 |  | > 1000
CC(C)(NC1=NCCNC(c2ccc(F)cc2F)=C1)C1CCC1 |  | 8.85 |  | > 1000

Continued, in another order:

pIC50 [2] | pIC50 [3] | pIC50 [4] | SMILES | Activity [1] [nM]
6.20 | 7.68 |  | CC(C)(C)NC1=NCCNC(c2ccc(F)cc2)=C1 | > 1000
 | 6.27 |  | COc1ccc(C2=CC(NC(C)(C)C)=NCCN2)cc1 | > 1000
7.80 | 8.82 |  | CCC(C)(CC)NC1=NCCNC(c2ccc(F)cc2)=C1 | > 1000
 | 8.35 |  | CCC(C)(CC)NC1=NCCNC(c2ccccc2F)=C1 | > 1000
 | 9.10 |  | CCC1(NC2=NCCNC(c3ccc(F)cc3)=C2)CCCC1 | > 1000
 | 7.96 |  | Cc1ccc(C2=CC(NC(C)(C)C)=NCCN2)cc1 | > 1000
 | 5.82 |  | CC(C)(C)CNC1=NCCNC(c2ccccc2F)=C1 | > 1000
 | 7.15 |  | Cc1ccc(C2=CC(NC(C)(C)C)=NCCN2)c(C)c1 | > 1000
 | 7.12 |  | CC(C)(C)NC1=NCCNC(c2ccccc2Cl)=C1 | > 1000
 | 8.44 |  | CCC1(NC2=NCCNC(c3ccccc3F)=C2)CCCC1 | > 1000
7.12 | 7.83 |  | CCC(C)(CC)NC1=NCCNC(c2ccc(C)cc2)=C1 | > 1000
 | 8.42 |  | CC(C)(Cc1ccccc1)NC1=NCCNC(c2ccccc2F)=C1 | 270
 | 6.95 |  | Cc1ccccc1C1=CC(NC(C)(C)C)=NCCN1 | > 1000
 | 6.29 |  | CC(C)(C)NC1=NCCNC(c2cccc(C(F)(F)F)c2)=C1 | > 1000
7.57 | 8.96 | 8.64 | CCC1(NC2=NCCNC(c3ccc(F)cc3F)=C2)CCCC1 | > 1000
 | 7.74 |  | CC(C)(C)NC1=NCCNC(c2ccccc2F)=C1 | > 1000
